For 18 molecules, ED50 results are on record in ChEMBL document CHEMBL1124407, “Synthesis of gastrin antagonists, analogues of the C-terminal tetrapeptide of gastrin, by introduction of a beta-homo residue” (J Med Chem, 1989).

Where a SMILES comes first, the peptide text is derived from it. [ ]: non-standard residue; d: D form. The star is where a group is joined. β3hF = N[C@H](CC(=O)O)Cc1ccccc1; Boc = CC(C)(C)OC(=O)*

Test [1] concerns the target T1, Gastrin/cholecystokinin type B receptor (Rattus norvegicus) (UniProt P30553).
T1 sequence (whole entry): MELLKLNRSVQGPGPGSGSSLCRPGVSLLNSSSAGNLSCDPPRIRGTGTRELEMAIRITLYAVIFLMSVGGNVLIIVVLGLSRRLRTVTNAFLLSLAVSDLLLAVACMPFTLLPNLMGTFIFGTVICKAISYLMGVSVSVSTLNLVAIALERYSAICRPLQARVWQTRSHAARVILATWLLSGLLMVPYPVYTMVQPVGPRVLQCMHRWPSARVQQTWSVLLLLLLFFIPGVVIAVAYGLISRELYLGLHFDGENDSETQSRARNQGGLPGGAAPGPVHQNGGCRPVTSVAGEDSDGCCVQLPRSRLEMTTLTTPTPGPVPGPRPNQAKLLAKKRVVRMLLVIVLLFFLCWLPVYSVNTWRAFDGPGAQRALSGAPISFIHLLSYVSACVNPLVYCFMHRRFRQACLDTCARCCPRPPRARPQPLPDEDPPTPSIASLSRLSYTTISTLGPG
As to the kind of experiment: Activity in vivo gastrin-induced acid secretion in rats. The test is classed as functional, organism-based. The method, boiled down: (§1)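 Anesthetized rats; cumulative gastric pH recorded over time as the index of acid secretion. Peptides and (Leu15)-human gastrin I were given as intravenous bolus in 0.9% NaCl. Secreted H+ was taken from the difference between stimulated and basal traces. For inhibition, peptide in alkaline water was injected together with gastrin (usually 80 pmol) at various doses. Response was expressed as percent of the gastrin-alone H+ output.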

The next test has as its system Rattus norvegicus. The experiment in a line: Activity of compound on in vivo gastrin-induced acid secretion in rats; Agonist. Type of test: functional, organism-based. The conditions noted are these: filed as agonist. The essentials:
as §1

In general, ED50 refers to the dose at which the effect has come halfway, by size or by number of responders. `CC(C)C[C@H](NC(=O)[C@H](Cc1c[nH]c2ccccc12)NC(=O)OC(C)(C)C)C(=O)N[C@H](CC(=O)O)CC(=O)NCCc1ccccc1` returned a median effective dose (ED50) in test [1] of 0.5 mg/kg. Still for that read-out and setting: for `CC(C)CC(NC(=O)[C@@H](Cc1c[nH]c2ccccc12)NC(=O)OC(C)(C)C)C(=O)N[C@H](CC(=O)O)CC(=O)NC(Cc1ccccc1)C(N)=O` (stereo in doubt) the value was 2.5 mg/kg; for `CC(C)C[C@H](NC(=O)[C@H](Cc1c[nH]c2ccccc12)NC(=O)OC(C)(C)C)C(=O)N[C@H](CC(=O)O)CC(=O)N[C@@H](Cc1ccccc1)C(N)=O`, 0.1 mg/kg; for `CC(C)C[C@@H](CC(=O)NC(CC(=O)O)C(=O)NCc1ccccc1)NC(=O)[C@@H](Cc1c[nH]c2ccccc12)NC(=O)OC(C)(C)C` (stereo partly drawn), 5 mg/kg. Turning to `CC(C)CC(CC(=O)N[C@H](CC(=O)O)C(=O)N[C@H](Cc1ccccc1)C(N)=O)NC(=O)C(Cc1c[nH]c2ccccc12)NC(=O)OC(C)(C)C` (stereo partly drawn), it took a dose of 5 mg/kg to reach the 50% effect level in test [1] (ED50). On the same count and under the same terms, in the case of `CC(C)CC(CC(=O)N[C@H](CC(=O)O)C(=O)NCCc1ccccc1)NC(=O)C(Cc1c[nH]c2ccccc12)NC(=O)OC(C)(C)C` (stereo partly drawn) it was 0.8 mg/kg; in that of `CC(C)C[C@H](CC(=O)N[C@@H](CC(=O)O)C(=O)N[C@@H](Cc1ccccc1)C(N)=O)NC(=O)[C@@H](Cc1c[nH]c2ccccc12)NC(=O)OC(C)(C)C`, 7.5 mg/kg; in that of `CC(C)C[C@@H](CC(=O)N[C@@H](CC(=O)O)C(=O)N[C@@H](Cc1ccccc1)C(N)=O)NC(=O)[C@H](Cc1c[nH]c2ccccc12)NC(=O)OC(C)(C)C`, 1.5 mg/kg. For `CC(C)CC(CC(=O)NC(CC(=O)O)C(=O)NCc1ccccc1)NC(=O)C(Cc1c[nH]c2ccccc12)NC(=O)OC(C)(C)C` (stereo not drawn), in test [1], the 50% effect level (ED50) was put at a dose of 0.5 mg/kg.

In the case of `CC(C)CC(CC(=O)N[C@H](CC(=O)O)C(=O)NCc1ccccc1)NC(=O)C(Cc1c[nH]c2ccccc12)NC(=O)OC(C)(C)C` (stereo partly drawn), it took a dose of 1.5 mg/kg to reach the 50% effect level in test [1] (ED50). Same read-out and setting: in the case of `CC(C)C[C@H](NC(=O)[C@H](Cc1c[nH]c2ccccc12)NC(=O)OC(C)(C)C)C(=O)N[C@@H](CC(=O)O)C(=O)N[C@H](CC(N)=O)Cc1ccccc1` (Boc-WLD[β3hF]-NH2) it was 7 mg/kg.

In turn, `CC(C)CC(NC(=O)[C@@H](Cc1c[nH]c2ccccc12)NC(=O)OC(C)(C)C)C(=O)N[C@H](CC(=O)O)CC(=O)NCCc1ccccc1` (stereo in doubt) returned an ED50 in test [1] of 2.5 mg/kg. On the same count and under the same terms, in the case of `CC(C)C[C@H](NC(=O)[C@H](Cc1c[nH]c2ccccc12)NC(=O)OC(C)(C)C)C(=O)N[C@H](CC(=O)O)CC(=O)NCc1ccccc1` it was 0.2 mg/kg; in that of `CC(C)C[C@H](NC(=O)[C@H](Cc1c[nH]c2ccccc12)NC(=O)OC(C)(C)C)C(=O)N[C@H](CC(=O)O)CC(=O)N[C@H](Cc1ccccc1)C(N)=O`, 0.1 mg/kg; in that of `CC(C)C[C@@H](CC(=O)NC(CC(=O)O)C(=O)NCCc1ccccc1)NC(=O)[C@@H](Cc1c[nH]c2ccccc12)NC(=O)OC(C)(C)C` (stereo partly drawn), 0.5 mg/kg.

In test [1], `CC(C)CC(NC(=O)[C@@H](Cc1c[nH]c2ccccc12)NC(=O)OC(C)(C)C)C(=O)N[C@H](CC(=O)O)CC(=O)NCc1ccccc1` (stereo in doubt) yielded an ED50 of 1 mg/kg. The same measure, in the same setting: for `CC(C)CC(CC(=O)NC(CC(=O)O)C(=O)NCCc1ccccc1)NC(=O)C(Cc1c[nH]c2ccccc12)NC(=O)OC(C)(C)C` (stereo not drawn) the value was 0.5 mg/kg. As to `CC(C)C[C@H](NC(=O)[C@H](Cc1c[nH]c2ccccc12)NC(=O)OC(C)(C)C)C(=O)N[C@@H](CC(=O)O)C(=O)N[C@@H](Cc1ccccc1)C(N)=O` (Boc-WLDF-NH2), the ED50 entry with Rattus norvegicus is “Agonist”.
